14 compounds from ChEMBL document CHEMBL1149082, “Discovery of novel thieno[2,3-d]pyrimidin-4-yl hydrazone-based inhibitors of Cyclin D1-CDK4: synthesis, biological evaluation, and structure-activity relationships” (Bioorg Med Chem Lett, 2009) can be followed below.

A word on the IC50: it is the concentration needed to halve the response being measured. A higher IC50 goes with weaker potency. A word on the solubility: it is the dissolved amount per volume that the medium holds. A low value points to a poorly soluble substance. In general, inhibition in vivo refers to the relative decrease from the control value, in per cent.

Converted amounts (≈) assume the structure as drawn. The source made the active and inactive calls. The rule behind the calls is not given here.

Data set [1] concerns the target T1, Cyclin-dependent kinase 4 (Homo sapiens, UniProt P11802). Briefly: Inhibition of CDK4-mediated retinoblastoma protein phosphorylation by dose-response curve analysis. An outline of the steps: (§1)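 Kinase assay read as Rb phosphorylation by cyclin D1-CDK4 or cyclin E-CDK2. IC50 is the concentration (μg/mL) giving 50% inhibition of Rb phosphorylation, read from the dose-response curve. Values are means of at least two determinations.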

Data set [2] has as its target Cyclin-dependent kinase 2 (Homo sapiens, UniProt P24941). Description: Inhibition of CDK2-mediated retinoblastoma protein phosphorylation by dose-response curve analysis. An outline of the steps: as §1
In data set [3] the target is T1, Cyclin-dependent kinase 4. Briefly: Inhibition of CDK4-mediated retinoblastoma protein phosphorylation up to 20 ug/mL by dose-response curve analysis.
A short description of data set [4]: Aqueous solubility in water. The format is physicochemical.
Data set [5] deals with HCT-116. Description: Antiproliferative activity against human HCT116 cells by dose-response curve analysis. The format is functional, cell-based. An outline of the steps: (§2)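 Cell growth inhibition measured from dose-response curves at ten concentrations. IC50 is the concentration giving 50% growth inhibition, read from these curves.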
Data set [6] concerns PC-6. Briefly: Antiproliferative activity against human PC6 cells by dose-response curve analysis. The format is functional, cell-based. An outline of the steps:
as §2

Data set [7] relates to WiDr. Briefly: Antiproliferative activity against human WiDr cells by MTT assay. The format is functional, cell-based. The method in brief: as §2
The test system of data set [8] is DLD-1. Description: Antiproliferative activity against human DLD1 cells by MTT assay. In kind it is functional, cell-based. The method in brief:
as §2
(Tetrazolium dyes change colour on reduction, which living cells bring about.)

Data set [9] relates to HCT-116. Briefly: Antiproliferative activity against docetaxal-resistant human HCT116 cells by MTT assay. The format is functional, cell-based. The method in brief: as §2
In data set [10] the test system is HCT-116. Briefly: Antiproliferative activity against SN2-3-resistant human HCT116 cells by MTT assay. The format is functional, cell-based. The method in brief:
as §2

The subject of data set [11] is MKN-28. Briefly: Antiproliferative activity against human MKN28 cells by MTT assay. In kind it is functional, cell-based. An outline of the steps:
as §2

Data set [12] relates to MDA-MB-231. Briefly: Antiproliferative activity against human MDA-MB-231 cells by MTT assay. The format is functional, cell-based. The method in brief: as §2
The test system of data set [13] is MDA-MB-468. Briefly: Antiproliferative activity against human MDA-MB-468 cells by MTT assay. In kind it is functional, cell-based. An outline of the steps: as §2
A short description of data set [14]: Antiproliferative activity against mouse B16-BL6 cells by MTT assay. The format is functional, cell-based. The method in brief: as §2
The subject of data set [15] is P388. Briefly: Antiproliferative activity against mouse P388 cells by MTT assay. In kind it is functional, cell-based. An outline of the steps:
as §2

Data set [16] relates to HCT-116. Briefly: Cell cycle arrest in human HCT116 cells assessed as increase in accumulation at G1 phase after 16 hrs by FACS analysis. The format is functional, cell-based. The method in brief: (§3)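 HCT116 cells exposed to test compound at various concentrations for 16 hr, then collected. DNA content measured by flow cytometry to assign G1, S and G2/M fractions.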
A general note: Flow cytometry measures light scatter and fluorescence of single cells or particles in a stream.

For data set [17], the system named is HCT-116. Description: Cell cycle arrest in human HCT116 cells assessed as accumulation at G1 phase at 500 ng/mL after 16 hrs by FACS analysis. In kind it is functional. The method in brief: as §3
The test system of data set [18] is HCT-116. Briefly: Cell cycle arrest in human HCT116 cells assessed as decrease in accumulation at S phase at 500 ng/mL after 16 hrs by FACS analysis. The format is functional, cell-based. The method in brief: as §3
Data set [19] relates to HCT-116. Briefly: Cell cycle arrest in human HCT116 cells assessed as decrease in accumulation at G2/M phase at 500 ng/mL after 16 hrs by FACS analysis. The format is functional, cell-based. The method in brief: as §3
In data set [20] the test system is HCT-116. Briefly: Antitumor activity against human HCT116 cells xenografted in nude mouse assessed as maximum inhibition of […] growth at 200 mg/kg, iv qd for 4 days. The conditions noted are these: HCT-116, 96 h. The format is functional. The method in brief: (§4)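 HCT116 solid tumours in mice. Hydrochloride salt dissolved in 40% Captisol, dosed 200 mg/kg once daily for 4 days (qdx4), i.v. or p.o. Read-outs: maximum inhibition rate of tumour volume, maximum body weight loss, and toxic deaths out of 5 mice.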
In general terms: Xenograft models place foreign cells or tissue in a host animal.

In data set [21] the test system is HCT-116. Briefly: Antitumor activity against human HCT116 cells xenografted in nude mouse assessed as maximum inhibition of […] growth at 200 mg/kg, po qd for 4 days. In kind it is functional. The conditions noted are these: HCT-116, 96 h. An outline of the steps: as §4
The subject of data set [22] is Mus musculus. Description: Toxicity in nude mouse xenografted with human HCT116 cells assessed as maximum body weight loss at 200 mg/kg, iv qd for 4 days. In kind it is organism-based, HCT-116. More on the design: dose 200 mg/kg, route intravenous. The conditions noted are these: in vivo, 96 h. The method in brief:
as §4

Data set [23] deals with Mus musculus. Briefly: Toxicity in nude mouse xenografted with human HCT116 cells assessed as maximum body weight loss at 200 mg/kg, po qd for 4 days. The conditions noted are these: in vivo, 96 h. Also noted: dose 200 mg/kg, route oral. In kind it is organism-based, HCT-116. The method in brief:
as §4

Data set [24] relates to Mus musculus. Briefly: Toxicity in nude mouse xenografted with human HCT116 cells assessed as death at 200 mg/kg, iv qd for 4 days. In kind it is organism-based, HCT-116. More on the design: dose 200 mg/kg, route intravenous. To be noted: in vivo, 96 h. An outline of the steps:
(§5)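 Mice bearing HCT116 colon solid tumours (n=5 per group) dosed as the hydrochloride salt dissolved in 40% Captisol at 200 mg/kg once daily for 4 days (qdx4), i.v. or p.o. Toxicity recorded as the number of mice dead from toxicity over the number used, with maximum body-weight loss also noted.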

Data set [25] deals with Mus musculus. Description: Toxicity in nude mouse xenografted with human HCT116 cells assessed as death at 200 mg/kg, po qd for 4 days. The format is organism-based, HCT-116. Also noted: dose 200 mg/kg, route oral. To be noted: in vivo, 96 h. An outline of the steps: as §5
Data set [26] is described as follows: Solubility in 40% captisol. In kind it is physicochemical.

On to `CC(C)(C)c1cc2c(N/N=C\c3cccs3)ncnc2s1`, for which the concentration for half-maximal inhibition (IC50) is 0.379 µM in data set [1] and 1.77 µM in data set [2].
The like results for `CCc1cc2c(N/N=C\c3cccs3)nc(C)nc2s1` were, in that order, above 66.1 µM and above 66.1 µM.
For the compound `C(=N/Nc1ncnc2sc(Cc3ccccc3)cc12)/c1cccs1`, the IC50 in data set [1] was above 57.1 µM; in data set [2] it was 18.5 µM. The result in [3] was inactive.
For `CCc1cc2c(N/N=C\C3CC3)ncnc2s1`, the IC50 in data set [1] was 13 µM; in data set [2], 16.6 µM.
On to `CN(C)Cc1cccc(/C=N\Nc2ncnc3sc(C(C)(C)C)cc23)n1`, for which the IC50 was 0.152 µM in [1]; 3.8 µM in data set [2]; 0.429 µg/mL (≈ 1.16 µM) in [5]; 0.381 µg/mL (≈ 1.03 µM) in data set [6]; 0.889 µg/mL (≈ 2.41 µM) in data set [7]; 0.506 µg/mL (≈ 1.37 µM) in data set [8]. In addition, the 50% inhibitory concentration (IC50) in data set [9] was determined as 0.973 µg/mL (≈ 2.64 µM); in data set [10], 0.755 µg/mL (≈ 2.05 µM); in [11], 1.39 µg/mL (≈ 3.77 µM); in data set [12], 0.919 µg/mL (≈ 2.49 µM); in data set [13], 0.315 µg/mL (≈ 0.855 µM); in data set [14], 1.09 µg/mL (≈ 2.96 µM). This compound showed an IC50 in data set [15] of 0.37 µg/mL (≈ 1 µM). Also, the solubility in data set [4] was 44 µg/mL (≈ 119 µM). Also, the Activity entry in data set [16] is “Dose-dependent effect”.
Regarding `CC(C)(C)c1cc2c(N/N=C\c3cccc(CO)n3)ncnc2s1`, the IC50 in data set [1] was 1.03 µM; in [2] it was 6.15 µM; in data set [5], 0.039 µg/mL (≈ 0.114 µM); in data set [6], 0.034 µg/mL (≈ 0.0996 µM).
The like results for `CCc1cc2c(N/N=C\C(C)(C)C)ncnc2s1` were, in that order, 16.8 µM, 14.5 µM, 1.66 µg/mL (≈ 6.33 µM) and 1.55 µg/mL (≈ 5.91 µM).
For `CCc1c(C)sc2ncnc(N/N=C\c3cccs3)c12`, the values for the IC50 in [1] and in data set [2] were 52.9 µM and 39.7 µM, respectively.
Turning to `Cc1cccc(/C=N\Nc2ncnc3sc(C(C)(C)C)cc23)n1`, the IC50 in data set [1] is 1.6 µM; in data set [2], 21.2 µM; in data set [5] it was 0.268 µg/mL (≈ 0.823 µM); in [6], 0.258 µg/mL (≈ 0.793 µM).
Take `CC(C)c1cc2c(N/N=C\c3cccnc3)ncnc2s1`: the IC50 in [1] is 1.85 µM; in [2] it was 2.35 µM; in data set [6], 0.889 µg/mL (≈ 2.99 µM).
Take `CC(C)(C)c1cc2c(N/N=C\c3ccccn3)ncnc2s1`: the IC50 in [1] was 2.89 µM; in [2] it was 8.99 µM; in [5] it was 0.014 µg/mL (≈ 0.045 µM); in data set [6], 0.009 µg/mL (≈ 0.0289 µM); in data set [7] it was 0.019 µg/mL (≈ 0.061 µM); in data set [8], 0.037 µg/mL (≈ 0.119 µM). The IC50 in data set [9] worked out at 0.007 µg/mL (≈ 0.0225 µM); in [10], 0.005 µg/mL (≈ 0.0161 µM); in [11], 0.049 µg/mL (≈ 0.157 µM); in data set [12], 0.019 µg/mL (≈ 0.061 µM); in [13], 0.008 µg/mL (≈ 0.0257 µM); in data set [14] it was 0.045 µg/mL (≈ 0.145 µM). This compound also returned an IC50 in data set [15] of 0.006 µg/mL (≈ 0.0193 µM). Further, the Activity is 64% in data set [17]; 22.6% in [22]; 4.6% in data set [23]; “Non-toxic” in data set [24]; “Non-toxic” in data set [25]. Also, the outcome in data set [18] and in data set [19] was Active. For the same compound, the figures for the inhibition in vivo at 200 mg/kg in data set [20] and in data set [21] were 67.9% and 54.1%, respectively. Besides, the solubility result in data set [26] was “Soluble”.
Consider `CC(C)c1cc2c(N/N=C\c3ccncc3)ncnc2s1`, for which the IC50 in data set [1] was 0.807 µM; in [2] it was 1.11 µM; in data set [6], above 10 µg/mL.
On to `Cc1cc2c(N/N=C\c3cccs3)ncnc2s1`, for which the IC50 in data set [1] is 6.92 µM; in [2] it was 6.2 µM.
With `CC(C)c1cc2c(N/N=C\c3ccccc3)ncnc2s1`, the figures for the IC50 in data set [1], in data set [2] and in [6] were 1.59 µM, 2.97 µM and 0.651 µg/mL (≈ 2.2 µM), respectively.
